Sampled rows, rich in hits. Any-hit rate of the full collection: about 2.7%.
PREPL inhibitor: PREPL enzyme inhibitors, primary screen, biochemical, fluorescence polarization; Prolyl endopeptidase-like (Homo sapiens), Q4J6C6; recombinant PREPL, fluorescence polarization activity-based probe; inhibition, % at 5.96 µM; 320,000 tested, 0.68% active; AID 2751, 2010; in the data active = inhibition above about 43%;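 note: 0% = enzyme with DMSO and 100% = wells lacking enzyme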
HTR2A ag: mouse Htr2a agonists via beta-arrestin recruitment, primary screen, cell-based, luminescence; 5-hydroxytryptamine receptor 2A (Mus musculus), P35363; CHO-K1 mHTR2A beta-arrestin complementation; percent of 30 µM serotonin response; activation, % at 7.6 µM; 360,000 tested, 0.66% active; AID 624169, 2012;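 active = activation above a run cutoff, the mean activation of all tested compounds plus 3 SD, cut at about 14% in these data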;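 note: 0% = plate median of compound wells and 100% = 30 µM serotonin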
MC4R ag barr: MC4R agonists recruiting beta-arrestin, primary screen, cell-based, luminescence, agonist arm of biased-ligand search; AID 540308, 2011; U2OS MC4R beta-arrestin complementation; percent of melanotan II response, DMSO zero; 360,000 tested, 0.98% active; activation, % at 8.9 µM;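 active = activation above a per-plate cutoff, the mean activation of sample wells on that plate plus 3 SD, cut at about 8% in these data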
Target sequence (P32245 whole entry, looked up): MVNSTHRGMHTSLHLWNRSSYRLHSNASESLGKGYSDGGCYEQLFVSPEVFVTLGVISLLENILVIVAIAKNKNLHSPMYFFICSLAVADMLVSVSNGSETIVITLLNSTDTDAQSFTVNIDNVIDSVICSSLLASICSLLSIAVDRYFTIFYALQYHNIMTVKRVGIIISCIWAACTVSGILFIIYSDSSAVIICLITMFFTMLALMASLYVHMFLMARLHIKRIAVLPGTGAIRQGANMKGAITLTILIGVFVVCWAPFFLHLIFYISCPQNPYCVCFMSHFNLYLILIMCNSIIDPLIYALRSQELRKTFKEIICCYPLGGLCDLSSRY
MC4R antag cAMP: MC4R antagonists of cAMP signaling, primary screen, cell-based, TR-FRET, antagonist arm of biased-ligand search. MC4R-expressing cells, MTII-stimulated cAMP, LANCE TR-FRET. inhibition, % at 6.5 µM. 360,000 tested, 0.48% active;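 active = inhibition above its plate's cutoff, the mean of tested wells on that plate plus 3 SD, cut at about 29% in these data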;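 note: 0% = Melanotan II alone and 100% = Melanotan II plus saturating MCL0020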
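Material – human MC4R-expressing U2OS cells · Repeats – no replicates · Detection – TR-FRET with Eu-cAMP and labeled anti-cAMP, 671 nm · Times – compound 30 min, challenge 1 h, detection 1 h · Compound – single nominal compound dose of 6.5 µM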
NTR1 ag: agonists of human NTR1, primary screen, imaging, U2OS cells, beta-arrestin-GFP, high content. Neurotensin receptor type 1 (Homo sapiens), P30989. activation, % at 20 µM. NTR1-U2OS beta-arrestin-GFP spot imaging, agonist mode. 330,000 tested, 0.17% active. AID 493036, 2011;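 active = activation at or above 40% of the spot to cytoplasm intensity ratio, with at least 20 cells analyzed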;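 note: 0% = DMSO without peptide and 100% = 100 nM NTR1 peptide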
Hep lipid drop: inhibitors of hepatocyte lipid droplet formation, primary screen, imaging, high-throughput imaging, BODIPY stain. AML12 mouse hepatocytes, oleate lipid droplets. inhibition, % at 6.5 µM. 240,000 tested, 0.4% active;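 active = lipid droplet intensity inhibited by at least 50%, with more than 500 cells counted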
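Material – AML12 mouse liver cells · Also added – oleate loading, 100 µM · Compound dosing – 6.5 µM single-point dosing · Times – overnight treatment with compound plus oleate · Measured by – fluorescence imaging, 20x objective, two fields per well · Read-out – percent inhibition of filter-corrected integrated lipid droplet intensity per well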
OPRM1 ag: OPRM1 agonists via beta-arrestin recruitment, confirmation, counter-screen for mouse HTR2A agonist project, cell-based, luminescence, single concentration | shares compounds with HTR2A ag | U2OS OPRM1 beta-arrestin PathHunter; DMSO 0%, DAMGO 9.3 µM 100% | activation, % at 9.3 µM | 2,300 tested, 5.3% active;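 active = mean activation above the mean of DMSO-only wells plus 3 SD, cut at about 0.5% in these data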
HTR2A ag conf: mouse HTR2A agonists, beta-arrestin recruitment, confirmation, cell-based, luminescence, CHO-K1 PathHunter, triplicate; DMSO 0%, 30 µM serotonin 100%; AID 624381, 2012; activation, % at 7.6 µM; 2,300 tested, 19% active; shares compounds with HTR2A ag;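 active = mean activation across triplicates above the hit threshold derived in the original primary screen, cut at about 15% in these data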
* marks the source's active call; other numbers are inactive results; . = no result given; ! = not confirmed by another sample.

SMILES | PREPL inhibitor | HTR2A ag | MC4R ag barr | MC4R antag cAMP | NTR1 ag | Hep lipid drop | OPRM1 ag | HTR2A ag conf
CC1CCN(c2ccc(C(=O)Nc3ccc4c(c3)OCO4)cc2[N+](=O)[O-])CC1 | 8 | -5 | -2 | 12 | 0 | 1 | . | .
C[C@H](O)CC(=O)O | -3 | 16*! | -1 | 4 | 0 | . | 0 | -4
COc1cc(NC(=O)C2CC(c3ccccc3Cl)=NO2)cc(OC)c1OC (stereo unspecified) | 12 | 18* | 1 | 15 | 0 | -3 | -1 | -3
COc1ccc(CCC(=O)OCC(=O)c2c(N)n(CC(C)C)c(=O)n(C)c2=O)cc1 | 24 | 17* | -2 | 6 | 2 | -14 | 0 | -1
CC(O/N=C\c1ccccc1O)C(=O)Nc1ccccc1C(=O)N1CCOCC1 (stereo unspecified) | 13 | 2 | -1 | 12 | -1 | 2 | . | .
CC(=O)N1CCc2ccc(NC(=O)c3c(-c4c(Cl)cccc4Cl)noc3C)cc21 | 9 | 3 | 1 | 4 | 0 | 4 | . | .
Oc1cc2c(cc1CN1CCN(c3ncccn3)CC1)OCO2 | 7 | 17* | -3 | -8 | 2 | 1 | -1 | 123*
O=C(O)CC1(c2ccc(F)cc2)C2CC3CC(C2)CC1C3 (stereo unspecified) | 13 | 1 | 0 | -2 | 0 | 16 | . | .
CN(C)c1ccc(C(C(=O)NCc2ccccc2)N(Cc2ccco2)C(=O)c2snc(C(N)=O)c2N)cc1 (stereo unspecified) | 19 | 16* | 3 | 9 | . | 2 | -1 | 3
COc1cc(OC)cc(-c2c(-c3ccc(F)cc3)c3cc(-c4ccc5[nH]ccc5c4)ccc3n2C)c1 | 15 | 15* | -1 | 1 | -1 | . | -1 | -4
CSc1nc(SCC(=O)NCc2ccco2)c2c3c(sc2n1)COC(C)(C)C3 | 12 | 19* | 1 | -5 | 3 | . | -1 | 2
O=C(c1cccs1)N1CCN(Cc2ccccc2)CC1 | 10 | 28* | -2 | -2 | 0 | 9 | 0 | 93*
CCc1nn(CC(=O)NCCc2ccc(S(N)(=O)=O)cc2)c(=O)c2cc3sccc3n12 | -1 | 27* | 0 | -4 | -1 | -3 | -1 | -2
Cc1nn(Cc2c(F)c(F)c(F)c(F)c2F)c(C)c1NC(=O)c1ccc(COc2cc(Cl)ccc2Cl)cc1 | 5 | -1 | 3 | 1 | 4 | . | . | .
Cc1cccc(C)c1NC(=S)NC(C)(C)CO | 5 | -3 | 1 | 3 | -1 | 32 | . | .
COc1cc(C(=O)OCC(=O)NCCCc2ccccc2)ccc1OCC(C)C | 11 | -2 | -4 | 5 | -1 | 6 | . | .
Cc1cccc(NC(=O)CCNC(=O)c2ccco2)c1 | -4 | -3 | 6 | 2 | 0 | -6 | . | .
COc1ccc2[nH]c(C)c(CCNC(=S)Nc3ccccc3C)c2c1 | 14 | 16* | 0 | 8 | -3 | 10 | 0 | -4
Cc1cc(C)nc(SCC(=O)c2ccc(F)c(C)c2)n1 | 16 | 36* | -2 | 3 | 0 | -6 | -1 | -1
Cc1ccccc1C(=O)O/N=C(\c1ccccc1)c1ccccn1 | 6 | 23* | 2 | -4 | 1 | -6 | -1 | 43*
Cc1ccc(C(=O)COC(=O)c2cc(=O)[nH]c3ccccc23)cc1 | -5 | -2 | -2 | -8 | 1 | -5 | . | .
O=C(Nc1nnc(C2CC2)s1)c1cc(S(=O)(=O)N2CCCCC2)ccc1N1CCOCC1 | 9 | 24* | -1 | -1 | 1 | 23 | -1 | -3
COc1ccc(OC)c(NC(=S)N(CCc2c(C)[nH]c3ccc(C)cc23)Cc2cccs2)c1 | 14 | 20* | 2 | 12 | 4 | 13 | -1 | 4
N#CCOC(=O)[C@H](Cc1ccccc1)N1C(=O)c2ccccc2C1=O | -9 | 1 | 2 | -1 | -1 | -8 | . | .
CCOC(=O)C1CCN(c2c(NCc3ccc(C(=O)N(C)Cc4ccccc4)cc3)c(=O)c2=O)CC1 | 1 | -1 | -2 | 16 | 0 | -64 | . | .
SMILES | PREPL inhibitor | HTR2A ag | MC4R ag barr | MC4R antag cAMP | NTR1 ag | Hep lipid drop | OPRM1 ag | HTR2A ag conf
CCn1c(C)nc2cc(C(=O)NN=C(C)c3ccc(C#N)cc3)ccc21 | 14 | 5 | -2 | 0 | 0 | . | . | .
O=c1cc(-c2ccc(O)cc2)oc2cc(O)cc(O)c12 | 6 | -5 | 1 | -17 | 3 | . | . | .
C/C(CC(=O)Nc1ccc(C)c(Cl)c1)=N\NC(=O)c1cccc(O)c1 | -23 | -2 | 0 | 9 | -2 | 3 | . | .
COc1ccc(C(CNC(=O)c2ccccc2C)N2CCCC2)cc1 (stereo unspecified) | 10 | 31* | -3 | 9 | -2 | -21 | -1 | -1
COc1ccc(NC2=NC(=S)N(c3ccccc3C)C23CCCCC3)cc1 | -6 | -3 | 4 | 18 | 0 | 1 | . | .
CCOC(=O)c1c(NC(=S)Nc2ccc(C)cc2)sc2c1CCC2 | -2 | -1 | 3 | 4 | 16 | 13 | . | .
COc1cccc(NC(=O)CN(C)C(=O)c2cc(-c3ccc(F)cc3)nc3ccccc23)c1 | -1 | 2 | -2 | 6 | 8 | . | . | .
Cn1c(SCC(=O)NCC2CCCO2)nnc1-c1c[nH]c2ccccc12 (stereo unspecified) | -9 | 37* | 2 | 2 | 2 | 5 | -1 | -2
COc1ccccc1C1CC(=O)Nc2c1c(=O)n(C)c(=O)n2C (stereo unspecified) | 2 | 14* | 0 | 2 | -1 | . | 0 | 2
Fc1ccccc1CN1CCN(c2ncccn2)CC1 | -4 | 26* | 0 | -4 | -1 | 1 | 0 | 121*
COc1ccc(NC(=O)CSc2nc3ccccc3c(=O)n2CCCN2CCC(C)CC2)c(OC)c1 | 12 | 61* | -3 | 4 | -1 | -55 | -1 | 18*
Oc1ccccc1N=N/C(=N/Nc1ccccc1O)c1ccccc1 | 1 | 4 | -1 | 3 | 1 | . | . | .
